≈ marks a conversion by molar mass, not a printed value.
How the values were obtained:
Aspergillus niger = experiment: Antifungal activity against Aspergillus niger; format: functional
Outline: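 Disk diffusion assay measuring growth inhibition of Aspergillus niger, run by an earlier published method. The zone of inhibition is reported as an area rather than a diameter.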

KB = experiment: Cytotoxicity against human KB cells after 72 hrs by MTS method; format: functional, cell-based
LX-1 = experiment: Cytotoxicity against human LX1 cells after 72 hrs by MTS method; format: functional, cell-based; details: LX-1, 72 h
Outline: (§1)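 Cells grown in McCoy's 5A with 10% heat-inactivated fetal bovine serum and seeded 24 h before dosing. Serially diluted compound was added, then incubated 72 h at 37 °C. MTS with phenazine methosulfate was added for 3 h more, and absorbance at 492 nm gave survival relative to untreated controls. IC50 was taken from six-point curves (5-fold dilutions), each point in duplicate.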

HCT-116 = experiment: Cytotoxicity against human HCT116 cells after 72 hrs by MTS method; format: functional, cell-based; details: HCT-116, 72 h; outline: as §1
A2780 = experiment: Cytotoxicity against human A2780 cells after 72 hrs by MTS method; format: functional, cell-based; details: A2780, 72 h; outline: as §1

C[C@@H]1[C@H](O)[C@@H](C)/C=C/C=C/C=C/C=C/C=C/C=C/C=C/[C@H](O[C@@H]2O[C@H](C)[C@@H](O)[C@H](N)[C@@H]2O)C[C@@H]2O[C@](O)(C[C@@H](O)C[C@@H](O)[C@H](O)CC[C@@H](O)C[C@@H](O)CC(=O)O[C@H]1C)C[C@H](O)[C@H]2C(=O)O [AMPHOTERICIN B]
inhibition zone (IZ) (Aspergillus niger): 254 mm2

C=C/C(C)=C/C[C@]1(C)[C@H](C)C[C@H](O)[C@]23C(=C[C@@H](OC(=O)C(C)C)C[C@@H]12)[C@@H](OC(C)=O)O[C@H]3OC(C)=O [CASEARVESTRIN A]
EC50 (KB): 1.4 µg/mL (≈ 2.77 µM) | inhibition zone (IZ) (Aspergillus niger): 348 mm2 | IC50 (LX-1): 540 nM | IC50 (HCT-116): 710 nM | IC50 (A2780): 820 nM

C=C/C(C)=C/C[C@]1(C)[C@H](C)C[C@H](O)[C@]23C(=C[C@@H](OC(=O)C(C)CC)C[C@@H]12)[C@@H](OC(C)=O)O[C@H]3OC(C)=O (some centres undefined) [CASEARVESTRIN B]
EC50 (KB): 1.4 µg/mL (≈ 2.7 µM) | inhibition zone (IZ) (Aspergillus niger): 296 mm2 | IC50 (LX-1): 200 nM | IC50 (HCT-116): 250 nM | IC50 (A2780): 320 nM

C=C/C(C)=C/C[C@]1(C)[C@H](C)C[C@H](O)[C@]23C(=C[C@@H](OC(=O)CCCCC)C[C@@H]12)[C@@H](OC(C)=O)O[C@H]3OC(C)=O [CASEARVESTRIN C]
EC50 (KB): 0.34 µg/mL (≈ 0.638 µM) | inhibition zone (IZ) (Aspergillus niger): 177 mm2 | IC50 (LX-1): 290 nM | IC50 (HCT-116): 260 nM | IC50 (A2780): 420 nM

CC[C@@]1(O)C(=O)OCc2c1cc1n(c2=O)Cc2cc3ccccc3nc2-1 [CAMPTOTHECIN]
IC50 (LX-1): 120 nM | IC50 (HCT-116): 9 nM | IC50 (A2780): 4 nM

From ChEMBL document CHEMBL1159312, “Novel bioactive clerodane diterpenoids from the leaves and twigs of Casearia sylvestris” (J Nat Prod, 2002)
